ChEMBL document CHEMBL2163238, “Design, synthesis, and biological evaluation of N-alkylated deoxynojirimycin (DNJ) derivatives for the treatment of dengue virus infection” (J Med Chem, 2012)
In brackets after ≈: the same amount, converted by molar mass.

Experiments:
[1] = Antiviral activity against 1 MOI BVDV NADL infected in MDBK cells assessed as reduction in viral titer after 22 hrs; type: functional, cell-based, Bovine viral diarrhea virus 1-NADL; conditions: Bovine viral diarrhea virus isolates and strains, MDBK, 22 h
Outline: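 MDBK cells (2×10^5) infected 24 h after seeding with BVDV NADL at MOI 1, with 1 h adsorption at 37 °C. Washed, then compounds at 0.1–100 μM. Media harvested 22 h post-infection and plaque-titrated on MDBK under 1% methylcellulose for 3 days. Plaques counted directly or after neutral red staining. EC50 from dose–response curves, mean of 3 independent experiments.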

dengue virus type 2 = assay: Antiviral activity against 0.01 MOI DENV-2 NGC infected in BHK cells assessed as reduction in viral titer after 48 hrs; type: functional, organism-based
Outline: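 BHK cells infected with DENV-2 New Guinea C at MOI 0.01 for 1 h. Inoculum removed, then compounds at 0.1–100 μM for 48 h at 37 °C. Supernatants titrated on Vero monolayers as 10-fold dilutions under 0.5% methylcellulose for 3–5 days. Foci detected by 4G2 immunostaining or crystal violet plaques. EC50 from dose–response curves, mean of 3 independent experiments.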

[2] = Selectivity index, ratio of CC50 for MDBK cells to EC50 for BVDV NADL infected in MDBK cells
Outline: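 MDBK cells infected with BVDV NADL at MOI 1, 1 h at 37 °C, washed, then compounds at 0.1–100 μM. Media harvested at 22 h, plaque-titrated on MDBK under 1% methylcellulose for 3 days, neutral red or direct count. EC50 from yield curves; MTT CC50 in uninfected MDBK; SI = CC50/EC50.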

[3] = Selectivity index, ratio of CC50 for BHK cells to EC50 for DENV-2 NGC infected in BHK cells
Outline: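 BHK cells infected with DENV-2 New Guinea C at MOI 0.01 for 1 h, then compounds at 0.1–100 μM for 48 h at 37 °C. Supernatant titrated on Vero cells under 0.5% methylcellulose, 3–5 days; foci by 4G2 immunostaining or crystal violet plaques. EC50 from yield curves; MTT CC50 in uninfected BHK; SI = CC50/EC50.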

[4] = Cytotoxicity against MDBK cells assessed as cell viability by MTT assay; type: cell-based, Bos taurus; conditions: cattle
[5] = Cytotoxicity against BHK cells assessed as cell viability by MTT assay; type: cell-based, Mesocricetus auratus; conditions: hamster
[6] = Plasma protein binding in mouse plasma; type: ADME, cell-free; conditions: read-out: PPB (converted)
Outline: (§1)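 Binding of compound to human, rat or mouse plasma protein, reported as % bound.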

CYP1A2 = molecular target: T1, CYP1A2 (Homo sapiens, UniProt P05177); assay: Inhibition of human CYP1A2 at 10 uM; type: ADME
T1 sequence (P05177 whole entry): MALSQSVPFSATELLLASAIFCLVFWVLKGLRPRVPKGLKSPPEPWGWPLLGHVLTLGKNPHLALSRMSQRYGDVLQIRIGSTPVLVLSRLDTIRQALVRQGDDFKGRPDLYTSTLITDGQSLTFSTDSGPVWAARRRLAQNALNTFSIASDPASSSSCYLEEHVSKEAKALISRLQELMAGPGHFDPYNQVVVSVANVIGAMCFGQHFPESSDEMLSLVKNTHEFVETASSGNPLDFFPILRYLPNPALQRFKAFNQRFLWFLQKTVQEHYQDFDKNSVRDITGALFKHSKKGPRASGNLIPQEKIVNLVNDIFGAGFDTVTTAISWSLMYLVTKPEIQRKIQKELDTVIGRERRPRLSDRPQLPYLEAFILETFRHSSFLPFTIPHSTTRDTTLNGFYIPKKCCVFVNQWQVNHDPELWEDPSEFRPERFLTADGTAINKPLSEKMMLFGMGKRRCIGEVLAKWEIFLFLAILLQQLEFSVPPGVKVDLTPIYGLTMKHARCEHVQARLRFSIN
Outline: (§2)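 Inhibition of CYP isoforms with compound at 10 μM, reported as % inhibition. CYP3A4 run with midazolam or testosterone as substrate.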

[7] = Metabolic stability in human liver microsomes at 60 mins; type: ADME, Microsome; conditions: read-out: Stability
CYP2D6 = CYP2D6 (Homo sapiens, UniProt P10635); assay: Inhibition of human CYP2D6 at 10 uM; type: ADME
Outline: (§3)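 Inhibition of CYP isoforms by compounds tested at 10 μM, given as percent inhibition; contract in vitro ADME panel.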

CYP3A4 [8] = molecular target: T2, CYP3A4 (Homo sapiens, UniProt P08684); assay: Inhibition of human CYP3A4 using midazolam as substrate at 10 uM; type: ADME; conditions: probe midazolam; outline: as §2
CYP2C19 = CYP2C19 (Homo sapiens, UniProt P33261); assay: Inhibition of human CYP2C19 at 10 uM; type: ADME; outline: as §2
[9] = Metabolic stability in rat liver microsomes at 60 mins; type: ADME, Microsome; conditions: read-out: Stability
[10] = Aqueous solubility in PBS at pH 7.4; type: physicochemical; conditions: buffer
CYP2C9 = CYP2C9 (Homo sapiens, UniProt P11712); assay: Inhibition of human CYP2C9 at 10 uM; type: ADME; outline: as §3
[11] = Aqueous solubility in PBS at pH 4; type: physicochemical; conditions: buffer
[12] = Plasma protein binding in rat plasma; type: ADME, cell-free; conditions: read-out: PPB (converted); outline: as §1
[13] = Metabolic stability in mouse liver microsomes at 60 mins; type: ADME, Microsome; conditions: read-out: Stability
[14] = Plasma protein binding in human plasma; type: ADME, cell-free; conditions: read-out: PPB (converted); outline: as §1
CYP3A4 [15] = molecular target: T2, CYP3A4; assay: Inhibition of human CYP3A4 using testosterone as substrate at 10 uM; type: ADME; conditions: probe testosterone; outline: as §2

T2 sequence (P08684 whole entry): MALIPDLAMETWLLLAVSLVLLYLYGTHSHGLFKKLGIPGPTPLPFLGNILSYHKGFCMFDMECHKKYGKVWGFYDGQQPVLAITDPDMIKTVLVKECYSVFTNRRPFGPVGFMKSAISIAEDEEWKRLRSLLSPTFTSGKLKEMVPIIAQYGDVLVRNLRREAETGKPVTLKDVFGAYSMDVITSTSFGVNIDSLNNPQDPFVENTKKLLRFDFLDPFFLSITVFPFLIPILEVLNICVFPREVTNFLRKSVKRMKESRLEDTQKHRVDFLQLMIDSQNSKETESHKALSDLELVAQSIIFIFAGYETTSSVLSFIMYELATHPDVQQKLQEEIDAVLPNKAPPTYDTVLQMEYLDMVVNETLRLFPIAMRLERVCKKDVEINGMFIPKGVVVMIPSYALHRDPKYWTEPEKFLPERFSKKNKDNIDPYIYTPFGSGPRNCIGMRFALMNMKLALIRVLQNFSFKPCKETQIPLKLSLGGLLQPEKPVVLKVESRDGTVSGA
Chain of CYP2C9 (P11712 whole entry): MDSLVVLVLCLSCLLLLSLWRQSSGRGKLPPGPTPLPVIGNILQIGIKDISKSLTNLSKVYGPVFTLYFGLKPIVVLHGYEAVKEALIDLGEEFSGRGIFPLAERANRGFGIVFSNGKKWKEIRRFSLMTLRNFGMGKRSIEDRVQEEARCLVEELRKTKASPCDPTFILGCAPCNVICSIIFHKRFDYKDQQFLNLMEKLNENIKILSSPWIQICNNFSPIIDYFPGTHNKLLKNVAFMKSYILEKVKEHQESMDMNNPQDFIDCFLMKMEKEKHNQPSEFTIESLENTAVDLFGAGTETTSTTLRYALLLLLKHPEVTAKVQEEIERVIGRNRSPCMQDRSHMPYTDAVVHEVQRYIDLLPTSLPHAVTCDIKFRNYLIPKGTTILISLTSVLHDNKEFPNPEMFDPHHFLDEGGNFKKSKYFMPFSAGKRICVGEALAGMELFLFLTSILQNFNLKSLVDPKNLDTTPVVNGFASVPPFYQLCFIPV
Chain of CYP2C19 (P33261 whole entry): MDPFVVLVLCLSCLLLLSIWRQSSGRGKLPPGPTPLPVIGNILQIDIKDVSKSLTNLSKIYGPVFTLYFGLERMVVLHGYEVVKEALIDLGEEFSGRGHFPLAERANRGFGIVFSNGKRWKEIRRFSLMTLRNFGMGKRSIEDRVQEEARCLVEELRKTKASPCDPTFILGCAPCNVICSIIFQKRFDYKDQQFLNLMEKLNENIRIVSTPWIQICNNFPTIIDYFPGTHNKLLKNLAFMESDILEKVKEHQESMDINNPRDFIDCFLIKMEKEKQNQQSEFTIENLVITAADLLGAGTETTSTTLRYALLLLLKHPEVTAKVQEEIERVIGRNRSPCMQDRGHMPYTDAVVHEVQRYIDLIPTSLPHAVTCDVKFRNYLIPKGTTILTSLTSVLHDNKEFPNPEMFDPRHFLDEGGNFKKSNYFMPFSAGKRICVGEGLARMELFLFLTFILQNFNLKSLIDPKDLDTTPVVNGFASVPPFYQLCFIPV
Chain of CYP2D6 (P10635 whole entry, canonical isoform): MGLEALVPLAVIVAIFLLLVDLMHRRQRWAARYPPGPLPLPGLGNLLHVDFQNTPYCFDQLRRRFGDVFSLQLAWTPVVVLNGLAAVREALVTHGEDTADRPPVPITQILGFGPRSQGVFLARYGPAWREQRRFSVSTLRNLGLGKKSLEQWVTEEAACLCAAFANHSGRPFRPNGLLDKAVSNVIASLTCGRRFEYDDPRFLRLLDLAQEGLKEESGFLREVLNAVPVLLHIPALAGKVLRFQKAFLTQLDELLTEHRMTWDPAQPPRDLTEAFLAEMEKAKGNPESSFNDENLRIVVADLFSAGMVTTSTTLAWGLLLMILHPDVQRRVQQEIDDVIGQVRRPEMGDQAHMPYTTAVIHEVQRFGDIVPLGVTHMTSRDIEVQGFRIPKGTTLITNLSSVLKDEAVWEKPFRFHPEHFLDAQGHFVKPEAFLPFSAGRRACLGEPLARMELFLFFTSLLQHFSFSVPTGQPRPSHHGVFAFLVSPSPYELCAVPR

Compound | EC50 [1] [nM] | EC50 (dengue virus type 2) [nM] | Ratio CC50/EC50 [2] | Ratio CC50/EC50 [3] | CC50 [4] [nM] | CC50 [5] [nM] | fraction unbound [6] | inhibition at 10 µM (CYP1A2) [%] | remaining at 1 h [7] [%] | inhibition at 10 µM (CYP2D6) [%] | inhibition at 10 µM (CYP3A4 [8]) [%] | inhibition at 10 µM (CYP2C19) [%] | remaining at 1 h [9] [%] | solubility [10] [µM] | inhibition at 10 µM (CYP2C9) [%] | solubility [11] [µM] | fraction unbound [12] | remaining at 1 h [13] [%] | fraction unbound [14] | inhibition at 10 µM (CYP3A4 [15]) [%]
OC[C@@H]1[C@@H](O)[C@H](O)[C@@H](O)CN1CC/C=C\CCOc1cc(F)ccc1F | 2000 | 8500 | >250 | >59 | > 500000 |  |  |  |  |  |  |  |  |  |  |  |  |  |  | 
OC[C@@H]1[C@@H](O)[C@H](O)[C@@H](O)CN1CCC#CCCOc1cc(F)ccc1F | 47000 | 20000 | >11 | >25 | > 500000 | > 500000 |  |  |  |  |  |  |  |  |  |  |  |  |  | 
OC[C@@H]1[C@@H](O)[C@H](O)[C@@H](O)CN1CCCCCCOc1ccc(OC(F)(F)F)cc1 | 1300 | 600 | >385 | >833 | > 500000 | > 500000 |  |  |  |  |  |  |  |  |  |  |  |  |  | 
OC[C@@H]1[C@@H](O)[C@H](O)[C@@H](O)CN1CC/C=C/CCOc1cc(F)ccc1F | 900 | 2200 | >556 | >227 |  | > 500000 |  |  |  |  |  |  |  |  |  |  |  |  |  | 
CCCOc1ccc(CCCN2C[C@H](O)[C@@H](O)[C@H](O)[C@H]2CO)cc1 | 200 | 500 | >2500 | >1000 | > 500000 | > 500000 |  |  |  |  |  |  |  |  |  |  |  |  |  | 
COc1ccccc1OCCCCCCN1C[C@H](O)[C@@H](O)[C@H](O)[C@H]1CO | 1000 | 800 |  |  | > 500000 | > 500000 | 0.31 | -1.6 | 99 | 8.7 | 12.1 | -4.4 | 98 | 293 (≈ 108 µg/mL) | 11.7 | 286 (≈ 106 µg/mL) | 0.3 | 92 | 0.35 | -2.4
CCCOc1ccccc1CCCN1C[C@H](O)[C@@H](O)[C@H](O)[C@H]1CO | 800 | 3200 | >625 | >156 | > 500000 | > 500000 |  |  |  |  |  |  |  |  |  |  |  |  |  | 
OC[C@@H]1[C@@H](O)[C@H](O)[C@@H](O)CN1CCCCCCOc1ccc(C(F)(F)F)cc1 | 1100 | 1300 | >455 | 362 | > 500000 | 470000 |  |  |  |  |  |  |  |  |  |  |  |  |  | 
COc1ccc(OCCCCCCN2C[C@H](O)[C@@H](O)[C@H](O)[C@H]2CO)cc1 | 1000 | 4000 | >500 | >125 | > 500000 | > 500000 |  |  |  |  |  |  |  |  |  |  |  |  |  | 
OC[C@@H]1[C@@H](O)[C@H](O)[C@@H](O)CN1CCCCCCOc1ccc(F)cc1 | 300 | 1100 | >1667 | >455 | > 500000 | > 500000 |  |  |  |  |  |  |  |  |  |  |  |  |  | 
